Values after ≈ are worked out from the molar mass of the structure shown.
Experiments:
[1] = Apparent intrinsic clearance in human liver microsomes; assay type: ADME, microsome; conditions: read-out: CLH(app)
[2] = Apparent permeability in RRCK cells from apical to basolateral side; assay type: ADME, cell-based, Canis lupus familiaris, MDCKII-LE; conditions: dog, MDCK
Outline: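 RRCK cell monolayer permeability assay; apparent permeability reported in cm/s.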

[3] = biological target: CYP2C8 (Homo sapiens, UniProt P10632); experiment: Inhibition of CYP2C8 in human liver microsomes at 3 uM; assay type: ADME
[4] = biological target: CYP2D6 (Homo sapiens, UniProt P10635); experiment: Inhibition of CYP2D6 in human liver microsomes at 3 uM; assay type: ADME
[5] = Solubility of compound in phosphate buffer at pH 6.7; assay type: physicochemical
Outline: (§1)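 Solubility of crystalline material measured in phosphate-buffered saline pH 6.7, unbuffered water pH 8.1 and simulated fasted-state intestinal fluid pH 6.5, reported in μg/mL.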

[6] = Solubility of compound in simulated fasted state intestinal fluid at pH 6.5; assay type: physicochemical; outline: as §1
[7] = Half life in Wistar Han rat at 1 mg/kg, iv administered as single dose; assay type: ADME, organism-based; conditions: in vivo
[8] = Half life in Beagle dog at 1 mg/kg, iv administered as single dose; assay type: ADME, organism-based, Canis lupus familiaris; conditions: in vivo
[9] = Half life in Beagle dog at 5 mg/kg, po administered as single dose; assay type: ADME, organism-based, Canis lupus familiaris; conditions: in vivo
[10] = system: Canis familiaris; experiment: Plasma clearance in Beagle dog at 1 mg/kg, iv administered as single dose; assay type: ADME, organism-based, Canis lupus familiaris; conditions: in vivo
[11] = Volume of distribution at steady state in Beagle dog at 1 mg/kg, iv administered as single dose; assay type: ADME, organism-based, Canis lupus familiaris; conditions: in vivo, read-out: Vdss
Outline: (§2)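 Single-dose pharmacokinetic study in male animals, with iv and separate oral administration. Steady-state volume of distribution was derived from plasma concentrations after the iv dose.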

[12] = Volume of distribution at steady state in cynomolgus monkey at 1 mg/kg, iv administered as single dose; assay type: ADME, organism-based, Macaca fascicularis; conditions: in vivo, read-out: Vdss; outline: as §2
[13] = Oral bioavailability in Beagle dog at 5 mg/kg administered as single dose; assay type: ADME, organism-based, Canis lupus familiaris; conditions: in vivo
[14] = biological target: Interleukin-1 receptor-associated kinase 1 (Homo sapiens) (UniProt P51617); experiment: Inhibition of recombinant human GST-tagged IRAK1 expressed in baculovirus at 200 nM
[15] = biological target: Dual specificity protein kinase CLK4 (Homo sapiens) (UniProt Q9HAZ1); experiment: Inhibition of recombinant human full length GST-tagged CLK4 expressed in baculovirus at 200 nM
[16] = biological target: Casein kinase I isoform gamma-1 (Homo sapiens) (UniProt Q9HCP0); experiment: Inhibition of recombinant human full length GST-tagged CK1gamma1 expressed in baculovirus at 200 nM
[17] = biological target: Casein kinase I isoform gamma-2 (Homo sapiens) (UniProt P78368); experiment: Inhibition of CK1gamma2 in human THP1 cell lysate at 200 nM
[18] = biological target: Phosphatidylinositol 5-phosphate 4-kinase type-2 gamma (Homo sapiens) (UniProt Q8TBX8); experiment: Inhibition of PIPK2C in human THP1 cell lysate at 200 nM
[19] = biological target: Casein kinase I delta/epsilon (Homo sapiens) (UniProt P48730+P49674); experiment: Inhibition of CK1-delta/epsilon in human THP1 cell lysate at 200 nM
[20] = biological target: Vascular endothelial growth factor receptor 2 (Homo sapiens, UniProt P35968); experiment: Inhibition of human recombinant VEGFR2 at 10 uM using CAGAGAIETDKEYYTVKD as substrate after 60 mins by Lance method
[21] = biological target: Cytochrome P450 1A2 (Homo sapiens, UniProt P05177); experiment: Time dependent inhibition of CYP1A2 in human liver microsomes at 100 uM; assay type: ADME
Outline: (§3)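 Time-dependent inhibition assessed in pooled human liver microsomes with probe substrates, test compound at 100 μM.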

[22] = biological target: Cytochrome P450 2C9 (Homo sapiens, UniProt P11712); experiment: Time dependent inhibition of CYP2C9 in human liver microsomes at 100 uM; assay type: ADME; outline: as §3
[23] = system: Rattus norvegicus; experiment: Inhibition of LPS induced TNFalpha secretion in Sprague-Dawley rat assessed as decrease in TNFalpha level in serum at 0.3 mg/kg, po pretreated for 1 hr followed by LPS challenge measured after 1.5 hrs relative to control; assay type: functional
Outline: (§4)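 Male Sprague-Dawley rats, 6-8 weeks old, n = 6-9 per group. Test article was given orally at 0.3, 1, 3 or 30 mg/kg as a solution or suspension in 0.5% methylcellulose and 2% Tween 80 in water; controls received vehicle alone. Ultrapure LPS (0.01 mg/kg) was given iv 1 h later. Blood was drawn 1.5 h after challenge, and serum TNF was measured by MSD.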

[24] = system: Rattus norvegicus; experiment: Inhibition of LPS induced TNFalpha secretion in po dosed Sprague-Dawley rat assessed as decrease in TNFalpha level in serum pretreated for 1 hr followed by LPS challenge measured after 1.5 hrs relative to control; assay type: functional, organism-based; outline: as §4
[25] = system: Plasma; experiment: Free plasma concentration in Sprague-Dawley rat LPS model at 1 mg/kg, po after 2.5 hrs; assay type: ADME, organism-based; conditions: in vivo
Outline: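 Male Sprague−Dawley rats, 6−8 weeks old, n = 6−9 per group. Dosed orally at 0.3, 1, 3 or 30 mg/kg in 0.5% methylcellulose/2% Tween 80 in water. Ultrapure LPS 0.01 mg/kg iv given 1 h after dosing. Plasma exposure taken 2.5 h after oral dosing and reported as free concentration using fraction unbound in rat plasma.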

Sequence of Cytochrome P450 1A2 (P05177 whole entry): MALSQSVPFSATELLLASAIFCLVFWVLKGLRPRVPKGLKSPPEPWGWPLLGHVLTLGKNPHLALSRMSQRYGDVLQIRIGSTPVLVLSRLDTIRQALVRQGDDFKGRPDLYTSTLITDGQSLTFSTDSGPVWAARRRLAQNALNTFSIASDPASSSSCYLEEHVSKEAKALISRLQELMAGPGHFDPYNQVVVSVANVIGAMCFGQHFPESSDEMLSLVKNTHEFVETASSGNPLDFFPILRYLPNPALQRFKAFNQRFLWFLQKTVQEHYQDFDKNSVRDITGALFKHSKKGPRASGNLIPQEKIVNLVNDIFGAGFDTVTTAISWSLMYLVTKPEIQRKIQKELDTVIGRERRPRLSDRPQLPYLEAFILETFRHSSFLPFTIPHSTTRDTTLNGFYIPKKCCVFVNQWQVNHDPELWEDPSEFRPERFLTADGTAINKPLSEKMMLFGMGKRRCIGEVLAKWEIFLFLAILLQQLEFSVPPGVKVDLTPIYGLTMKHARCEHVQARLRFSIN
Sequence of Phosphatidylinositol 5-phosphate 4-kinase type-2 gamma (Homo sapiens) (Q8TBX8 whole entry): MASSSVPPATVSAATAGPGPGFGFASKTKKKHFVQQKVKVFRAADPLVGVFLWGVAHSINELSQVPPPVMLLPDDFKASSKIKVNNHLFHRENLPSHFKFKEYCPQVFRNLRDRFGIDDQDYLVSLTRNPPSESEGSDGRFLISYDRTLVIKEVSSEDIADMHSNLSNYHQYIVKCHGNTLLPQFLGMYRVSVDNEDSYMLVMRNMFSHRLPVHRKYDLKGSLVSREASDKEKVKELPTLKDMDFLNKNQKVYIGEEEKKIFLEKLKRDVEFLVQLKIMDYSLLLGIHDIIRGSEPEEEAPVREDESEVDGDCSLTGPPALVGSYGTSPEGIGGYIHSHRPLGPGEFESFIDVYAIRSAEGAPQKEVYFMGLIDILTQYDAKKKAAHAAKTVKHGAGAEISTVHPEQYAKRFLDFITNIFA
Sequence of Casein kinase I isoform gamma-1 (Homo sapiens) (Q9HCP0 whole entry, looked up, canonical isoform): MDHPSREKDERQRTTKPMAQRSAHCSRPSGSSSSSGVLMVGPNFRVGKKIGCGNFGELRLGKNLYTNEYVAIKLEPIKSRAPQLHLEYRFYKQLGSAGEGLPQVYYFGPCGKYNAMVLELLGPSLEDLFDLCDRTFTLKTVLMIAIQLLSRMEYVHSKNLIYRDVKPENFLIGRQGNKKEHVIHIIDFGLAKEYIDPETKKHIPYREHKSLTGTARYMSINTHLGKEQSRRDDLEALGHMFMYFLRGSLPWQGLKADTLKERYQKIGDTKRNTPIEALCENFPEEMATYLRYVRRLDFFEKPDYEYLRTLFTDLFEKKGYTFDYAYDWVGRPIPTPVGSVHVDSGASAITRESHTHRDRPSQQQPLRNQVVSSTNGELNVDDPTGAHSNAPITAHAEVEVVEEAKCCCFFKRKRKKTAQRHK
Sequence of Casein kinase I delta/epsilon (Homo sapiens) (P48730 whole entry, looked up): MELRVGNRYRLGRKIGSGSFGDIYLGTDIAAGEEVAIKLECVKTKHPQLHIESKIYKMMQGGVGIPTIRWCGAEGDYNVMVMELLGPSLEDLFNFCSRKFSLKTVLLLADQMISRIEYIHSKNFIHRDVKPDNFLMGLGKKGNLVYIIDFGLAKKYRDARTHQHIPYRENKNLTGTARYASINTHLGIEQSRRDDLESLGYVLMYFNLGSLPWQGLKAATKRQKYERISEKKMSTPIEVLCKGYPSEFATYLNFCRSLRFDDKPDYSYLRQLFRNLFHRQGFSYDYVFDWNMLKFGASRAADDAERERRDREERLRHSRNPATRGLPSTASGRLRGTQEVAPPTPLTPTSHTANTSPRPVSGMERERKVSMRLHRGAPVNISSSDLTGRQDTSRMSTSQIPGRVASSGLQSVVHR
Sequence of Casein kinase I delta/epsilon (Homo sapiens) (P49674 whole entry, looked up): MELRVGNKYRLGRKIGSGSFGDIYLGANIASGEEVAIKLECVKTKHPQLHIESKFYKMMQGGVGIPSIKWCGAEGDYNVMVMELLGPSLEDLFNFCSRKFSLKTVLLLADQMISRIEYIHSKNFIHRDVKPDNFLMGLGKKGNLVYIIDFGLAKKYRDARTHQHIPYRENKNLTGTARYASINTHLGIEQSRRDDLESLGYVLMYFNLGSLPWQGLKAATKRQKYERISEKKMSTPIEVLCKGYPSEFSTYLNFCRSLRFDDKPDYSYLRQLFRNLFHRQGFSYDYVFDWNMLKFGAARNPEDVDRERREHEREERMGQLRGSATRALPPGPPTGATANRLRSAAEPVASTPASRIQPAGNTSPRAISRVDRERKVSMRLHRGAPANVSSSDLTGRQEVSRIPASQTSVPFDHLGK
Sequence of Interleukin-1 receptor-associated kinase 1 (Homo sapiens) (P51617 whole entry, looked up): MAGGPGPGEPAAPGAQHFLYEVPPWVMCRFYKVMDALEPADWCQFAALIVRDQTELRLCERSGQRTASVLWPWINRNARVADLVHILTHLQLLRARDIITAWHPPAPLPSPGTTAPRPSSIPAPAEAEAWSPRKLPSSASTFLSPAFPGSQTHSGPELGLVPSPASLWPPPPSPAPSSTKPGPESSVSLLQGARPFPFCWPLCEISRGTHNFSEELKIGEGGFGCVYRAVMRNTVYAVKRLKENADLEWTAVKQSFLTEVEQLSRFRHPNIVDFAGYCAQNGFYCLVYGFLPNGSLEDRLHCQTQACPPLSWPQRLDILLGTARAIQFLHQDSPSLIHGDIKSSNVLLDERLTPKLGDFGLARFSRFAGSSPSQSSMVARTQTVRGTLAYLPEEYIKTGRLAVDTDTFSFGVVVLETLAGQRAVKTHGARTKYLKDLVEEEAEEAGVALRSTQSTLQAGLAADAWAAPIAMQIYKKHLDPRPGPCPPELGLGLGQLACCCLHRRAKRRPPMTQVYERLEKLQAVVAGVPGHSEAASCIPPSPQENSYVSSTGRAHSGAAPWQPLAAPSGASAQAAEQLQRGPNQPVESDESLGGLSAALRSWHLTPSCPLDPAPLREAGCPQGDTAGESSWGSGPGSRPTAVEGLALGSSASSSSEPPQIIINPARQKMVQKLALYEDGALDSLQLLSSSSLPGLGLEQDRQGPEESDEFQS
Sequence of CYP2C8 (P10632 whole entry): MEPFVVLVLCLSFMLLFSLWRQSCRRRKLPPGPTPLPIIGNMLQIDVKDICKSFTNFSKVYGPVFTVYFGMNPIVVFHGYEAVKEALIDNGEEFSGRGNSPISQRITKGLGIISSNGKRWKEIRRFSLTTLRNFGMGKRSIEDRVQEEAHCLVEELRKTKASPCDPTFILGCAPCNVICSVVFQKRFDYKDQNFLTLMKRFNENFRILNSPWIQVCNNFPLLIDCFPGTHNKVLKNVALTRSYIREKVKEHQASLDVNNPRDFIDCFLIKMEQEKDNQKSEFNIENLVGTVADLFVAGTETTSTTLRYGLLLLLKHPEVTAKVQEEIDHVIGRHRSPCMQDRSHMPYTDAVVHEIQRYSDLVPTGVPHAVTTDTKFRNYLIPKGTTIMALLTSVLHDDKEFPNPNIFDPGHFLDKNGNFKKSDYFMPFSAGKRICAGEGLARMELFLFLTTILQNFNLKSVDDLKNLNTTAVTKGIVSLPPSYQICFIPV
Sequence of Cytochrome P450 2C9 (P11712 whole entry): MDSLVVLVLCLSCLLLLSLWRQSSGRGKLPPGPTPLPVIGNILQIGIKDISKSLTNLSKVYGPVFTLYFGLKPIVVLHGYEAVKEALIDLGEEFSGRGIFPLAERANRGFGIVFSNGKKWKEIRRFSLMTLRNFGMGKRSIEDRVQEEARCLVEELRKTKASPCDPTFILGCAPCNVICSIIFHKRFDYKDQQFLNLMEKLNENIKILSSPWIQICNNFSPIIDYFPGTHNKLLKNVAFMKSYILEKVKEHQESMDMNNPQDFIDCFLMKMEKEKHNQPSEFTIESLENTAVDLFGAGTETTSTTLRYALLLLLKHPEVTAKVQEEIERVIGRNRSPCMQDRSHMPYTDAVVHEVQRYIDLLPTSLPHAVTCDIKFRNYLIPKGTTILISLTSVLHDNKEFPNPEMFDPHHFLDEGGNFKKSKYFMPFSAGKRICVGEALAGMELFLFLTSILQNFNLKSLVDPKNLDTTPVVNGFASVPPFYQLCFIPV
Sequence of Casein kinase I isoform gamma-2 (Homo sapiens) (P78368 whole entry, looked up, canonical isoform): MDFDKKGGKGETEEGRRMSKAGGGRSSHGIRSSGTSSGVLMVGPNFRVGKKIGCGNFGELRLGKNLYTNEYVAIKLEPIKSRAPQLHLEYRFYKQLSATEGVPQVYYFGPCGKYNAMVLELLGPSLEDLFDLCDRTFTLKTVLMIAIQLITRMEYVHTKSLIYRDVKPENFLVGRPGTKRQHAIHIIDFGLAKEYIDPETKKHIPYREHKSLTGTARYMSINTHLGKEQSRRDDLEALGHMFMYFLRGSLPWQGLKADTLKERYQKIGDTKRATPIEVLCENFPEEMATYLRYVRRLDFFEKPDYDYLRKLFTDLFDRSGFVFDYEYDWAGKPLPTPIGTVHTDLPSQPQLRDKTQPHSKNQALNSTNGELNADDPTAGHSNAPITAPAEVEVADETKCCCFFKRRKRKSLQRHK
Sequence of Dual specificity protein kinase CLK4 (Homo sapiens) (Q9HAZ1 whole entry, looked up, canonical isoform): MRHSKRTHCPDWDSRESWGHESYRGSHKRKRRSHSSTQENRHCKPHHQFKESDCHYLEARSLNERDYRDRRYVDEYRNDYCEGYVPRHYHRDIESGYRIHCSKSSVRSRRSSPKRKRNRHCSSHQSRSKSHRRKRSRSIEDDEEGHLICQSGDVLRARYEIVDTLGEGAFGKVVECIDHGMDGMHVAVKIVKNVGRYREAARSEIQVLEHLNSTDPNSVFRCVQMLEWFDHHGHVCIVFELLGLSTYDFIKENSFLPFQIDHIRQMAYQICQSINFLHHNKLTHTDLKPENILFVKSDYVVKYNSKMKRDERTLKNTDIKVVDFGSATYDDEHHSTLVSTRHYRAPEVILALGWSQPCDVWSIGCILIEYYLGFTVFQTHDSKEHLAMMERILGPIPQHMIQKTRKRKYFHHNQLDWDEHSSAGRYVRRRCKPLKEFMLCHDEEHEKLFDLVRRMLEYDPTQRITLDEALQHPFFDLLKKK

CC[C@@H]1[C@H](F)C(=O)N[C@@H]1COc1nccc2cc(C(N)=O)c(OC)cc12 [ZIMLOVISERTIB]
microsomal CLint [1]: 25 µL/min/mg | Papp A→B [2]: 9.6 ×10⁻⁶ cm/s | inhibition at 3 µM [3]: < 5% | inhibition at 3 µM [4]: < 5% | solubility [5]: 57 µg/mL (≈ 158 µM) | solubility [6]: 62 µg/mL (≈ 172 µM) | half-life [7]: 0.6 h | half-life [8]: 1.1 h | half-life [9]: 4 h | clearance [10]: 10 mL/min/kg | Vd [11]: 0.77 L/kg | Vd [12]: 0.95 L/kg | bioavailability [13]: 41% | inhibition [14]: > 70% | inhibition [15]: > 70% | inhibition [16]: > 70% | inhibition [17]: > 50% | inhibition [18]: > 50% | inhibition [19]: > 50% | inhibition [20]: > 50% | TDI [21]: Not Active | TDI [22]: Not Active | inhibition in vivo at 0.3 mg/kg [23]: 12% | inhibition [24]: Dose-dependent effect | Cp(f) [25]: 7.7 nM

— ChEMBL document CHEMBL4014327 (J Med Chem, 2017)
